The text below walks through data of ChEMBL document CHEMBL1124084, “Studies on scavengers of active oxygen species. 1. Synthesis and biological activity of 2-O-alkylascorbic acids” (J Med Chem, 1988).

Each structure is given as a SMILES string.

The species entered for test [1] is Rattus norvegicus. The test is described as follows: Inhibition of lipid peroxidation was determined with rat brain tissue homogenates. Type of test: functional. A digest of the protocol:
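Brains excised from male SD rats (12 weeks), exsanguinated under pentobarbital anesthesia; 5% homogenate in phosphate buffer pH 7.4 incubated with test drug 1 h at 37 °C; lipid peroxide quantified by thiobarbituric acid method.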

Test [2] can be described thus: Reducing activity determined by the use of stable radical alpha,alpha-di-phenyl-beta-picrylhydrazyl (DPPH). On the set-up: concentration or dose not given beside the values.
For test [3], the species on record is Rattus norvegicus. In words: Antilipid peroxidation was determined. It counts as functional. A digest of the protocol: (§1)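 Rat brain lipid peroxidation: brains from male SD rats (12 weeks old), exsanguinated under pentobarbital anaesthesia, homogenized to 5% in phosphate buffer pH 7.4. Homogenate incubated with test drug at 37 °C for 1 h. Lipid peroxide quantified by the thiobarbituric acid method.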

The species named for test [4] is Rattus norvegicus. The test is described as follows: Antilipid peroxidation was measured at 10e-5 M concentration. It counts as functional. A digest of the protocol: as §1
Test [5] deals with Rattus norvegicus. The test is described as follows: Effect of AOS scavenger on ventricular fibrillation (VF),arrhythmias induced by ischemia-reperfusion in anesthetized rat, duration at 1 mg/kg. It counts as functional, Cardiac ventricle.
Test [6] deals with Rattus norvegicus. In words: Effect of AOS scavenger on ventricular fibrillation (VF),arrhythmias induced by ischemia-reperfusion in anesthetized rat, incidence at 1 mg/kg; 5/14. Type of test: functional, Cardiac ventricle.
For test [7], the system named is Rattus norvegicus. In words: Effect of AOS scavenger on ventricular fibrillation (VF),arrhythmias induced by ischemia-reperfusion in anesthetized rat, duration at 10 mg/kg. It counts as functional, Cardiac ventricle.
Test [8] has as its system Rattus norvegicus. The test is described as follows: Effect of AOS scavenger on ventricular tachycardia (VT),arrhythmias induced by ischemia-reperfusion in anesthetized rat, frequency, times at 3 mg/kg. It counts as functional, Cardiac ventricle.
Test [9] has as its system Rattus norvegicus. The test is described as follows: Effect of AOS scavenger on ventricular tachycardia (VT),arrhythmias induced by ischemia-reperfusion in anesthetized rat, frequency, times at 1 mg/kg. Type of test: functional, Cardiac ventricle.
Test [10] concerns Rattus norvegicus. The test is described as follows: Effect of AOS scavenger on ventricular tachycardia (VT),arrhythmias induced by ischemia-reperfusion in anesthetized rat, incidence at 3 mg/kg; 10/10. It counts as functional, Cardiac ventricle.
Test [11] has as its system Rattus norvegicus. In words: Effect of AOS scavenger on ventricular tachycardia (VT),arrhythmias induced by ischemia-reperfusion in anesthetized rat, duration at 3 mg/kg. It counts as functional, Cardiac ventricle.
Test [12] deals with Rattus norvegicus. The test is described as follows: Effect of AOS scavenger on ventricular fibrillation (VF), arrhythmias induced by ischemia-reperfusion in anesthetized rat, frequency, times at 1 mg/kg. Type of test: functional, Cardiac ventricle.
In test [13] the test system is Rattus norvegicus. The test is described as follows: Effect of AOS scavenger on ventricular tachycardia (VT),arrhythmias induced by ischemia-reperfusion in anesthetized rat, duration at 10 mg/kg. It counts as functional, Cardiac ventricle. As to conditions: 10 mg/kg.
For test [14], the system named is Rattus norvegicus. The test is described as follows: Effect of AOS scavenger on ventricular fibrillation (VF), arrhythmias induced by ischemia-reperfusion in anesthetized rat, frequency, timesat 3 mg/kg. Type of test: functional, Cardiac ventricle.
Test [15] deals with Rattus norvegicus. In words: Effect of AOS scavenger on ventricular fibrillation (VF),arrhythmias induced by ischemia-reperfusion in anesthetized rat, duration at 3 mg/kg. It counts as functional, Cardiac ventricle.
The subject of test [16] is Rattus norvegicus. In words: Effect of AOS scavenger on ventricular tachycardia (VT), arrhythmias induced by ischemia-reperfusion in anesthetized rat, frequency, timesat 10 mg/kg. It counts as functional, Cardiac ventricle.
For test [17], the system named is Rattus norvegicus. The test is described as follows: Effect of AOS scavenger on ventricular tachycardia (VT),arrhythmias induced by ischemia-reperfusion in anesthetized rat, incidence at 10 mg/kg; 13/13. It counts as functional, Cardiac ventricle.
The subject of test [18] is Rattus norvegicus. The test is described as follows: Effect of AOS scavenger on premeture ventricular complexes PVCs, arrhythmias induced by ischemia-reperfusion in anesthetized rat, duration at 10 mg/kg. Type of test: functional, Cardiac ventricle. As to conditions: 10 mg/kg.
Test [19] relates to Rattus norvegicus. In words: Effect of AOS scavenger on ventricular fibrillation (VF),arrhythmias induced by ischemia-reperfusion in anesthetized rat, incidence at 10 mg/kg; 4/13. Type of test: functional, Cardiac ventricle.
The test system of test [20] is Rattus norvegicus. In words: Effect of AOS scavenger on premeture ventricular complexes PVCs, arrhythmias induced by ischemia-reperfusion in anesthetized rat, duration at 3 mg/kg. Type of test: functional, Cardiac ventricle.
Test [21] concerns Rattus norvegicus. In words: Effect of AOS scavenger on ventricular tachycardia (VT),arrhythmias induced by ischemia-reperfusion in anesthetized rat duration at 1 mg/kg. It counts as functional, Cardiac ventricle.
Test [22] has as its system Rattus norvegicus. The test is described as follows: Effect of AOS scavenger on premeture ventricular complexes PVCs, arrhythmias induced by ischemia-reperfusion in anesthetized rat, duration at 1 mg/kg. Type of test: functional, Cardiac ventricle.
Test [23] relates to Rattus norvegicus. In words: Effect of AOS scavenger on ventricular fibrillation (VF), arrhythmias induced by ischemia-reperfusion in anesthetized rat, frequency, times at 10 mg/kg. Type of test: functional, Cardiac ventricle. As to conditions: 10 mg/kg.
The test system of test [24] is Rattus norvegicus. The test is described as follows: Effect of AOS scavenger on ventricular fibrillation (VF),arrhythmias induced by ischemia-reperfusion in anesthetized rat, incidence at 3 mg/kg; 3/10. It counts as functional, Cardiac ventricle.

For `CCCCCCCCCCCCCCCCCCCCOC1=C(O)OC(C(O)CO)C1=O` (stereo unspecified), the IC50 in the test filed under Rattus norvegicus [1] was 4.7 µM. In test [2], this molecule came in with a Reducing activity of 95.3%. Moreover, the Antilipid peroxidation in the test listed under Rattus norvegicus [3] came to 75.8%.
Molecule `CCCCCCCCOC1=C(O)OC(C(O)CO)C1=O` (stereo unspecified) came in with an Antilipid peroxidation in the test listed under Rattus norvegicus [4] of 1.6%. This molecule also had a Reducing activity in test [2] of 93.9%.
`CCCCCCCCCCCCCCCCCCOC1=C(O)[C@@H](C(O)CO)OC1=O` (stereo in doubt; 8) displayed an Antilipid peroxidation in the test listed under Rattus norvegicus [3] of 44.7%.
`CCCCCCCCCCCCCCCCCOC1=C(O)OC(C(O)CO)C1=O` (stereo unspecified) displayed an IC50 in the test filed under Rattus norvegicus [1] of 11 µM. In the test listed under Rattus norvegicus [3], this molecule showed an Antilipid peroxidation of 48.8%.
With `CCCCCCCCCCCCOC1=C(O)OC(C(O)CO)C1=O` (stereo unspecified), in the test listed under Rattus norvegicus [1], the half-maximal inhibitory concentration (IC50) was found to be 5.4 µM. The Antilipid peroxidation in the test listed under Rattus norvegicus [3] was 67.4%.
As to `CCCCCCCCCCCCCCCCCCOC1=C(O)[C@@H](C(O)CO)OC1=O` (stereo in doubt; 5k) [listing 1 of 2 here], the Duration in the test with Rattus norvegicus [5] is <4.1 s; with Rattus norvegicus [7], 0.5 s; with Rattus norvegicus [11] it was <6.9 s; in the test on Rattus norvegicus [13] it was 12 s; with Rattus norvegicus [15] it was <1.5 s; with Rattus norvegicus [21], 11.4 s. The Incidence in the test on Rattus norvegicus [6] is given as 5; in the test on Rattus norvegicus [10], 10 N; with Rattus norvegicus [17], 13 N; in the test with Rattus norvegicus [19] it was 4 N; in the test on Rattus norvegicus [24], 3 N. For the same molecule, the Frequency was 4 in the test with Rattus norvegicus [8]; 4.3 with Rattus norvegicus [9]; <1.1 in the test with Rattus norvegicus [12]; <0.7 in the test on Rattus norvegicus [14]; 5.2 in the test on Rattus norvegicus [16]; <0.5 in the test on Rattus norvegicus [23]. In the test listed under Rattus norvegicus [1], the IC50 was found to be 4.3 µM. Moreover, the Activity is reported as 12 min in the test with Rattus norvegicus [18], <4.5 min in the test on Rattus norvegicus [20] and 3.4 min in the test on Rattus norvegicus [22].
Turning to `CCCCCCCCCCCOC1=C(O)OC(C(O)CO)C1=O` (stereo unspecified), the IC50 in the test filed under Rattus norvegicus [1] came out at 13 µM. Further, the Reducing activity in test [2] is 94.6%. This molecule also had an Antilipid peroxidation in the test filed under Rattus norvegicus [3] of 43.4%.
As to `CCCCCCCCCCOC1=C(O)OC(C(O)CO)C1=O` (stereo unspecified), the midpoint of inhibition in the test filed under Rattus norvegicus [1], the IC50, lay at 13 µM. Moreover, the Antilipid peroxidation in the test listed under Rattus norvegicus [3] came to 42.5%.
Taken in the same sequence, the figures for `CCCCCCCCCOC1=C(O)OC(C(O)CO)C1=O` (stereo unspecified) were 27 µM and 22.4%.
The molecule `CCCCCCCCCCCCCCCCCCOC1=C(OC)C(C(O)CO)OC1=O` (stereo unspecified) came in with an Antilipid peroxidation in the test filed under Rattus norvegicus [4] of 12.5%.
Molecule `CCCCCCCCCCCCCCCCCCOC1=C(O)[C@@H](C(O)CO)OC1=O` (stereo in doubt; 5k) [listing 2 of 2 here] returned a Reducing activity in [2] of 95.4%. In the test listed under Rattus norvegicus [3], this molecule showed an Antilipid peroxidation of 65.9%.
